System: MS2 coat protein
Assay: apparent Kd, MS2 coat protein; higher = weaker binding; RNA-MaP array; theophylline 2 mM where present
Summary of the method: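 Stalled E. coli RNA polymerase transcribed the designs on Illumina sequencing-chip clusters. SNAP-549-labelled MS2 coat protein was titrated from 0.7 or 1.5 nM, doubling to 3 µM, without and then with constant ligand, in 100 mM Tris-HCl pH 7.5, 80 mM KCl, 4 mM MgCl2, BSA, DTT, yeast tRNA and Tween-20. Per-cluster binding curves were fitted to green signal normalised to red-channel RNA signal and control-cluster median Fmax. The apparent Kd is the median of the filtered fits.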

[1] = designed as: ON switch for theophylline, no ligand
[2] = ligand present: theophylline, designed as: ON switch for theophylline
[3] = designed as: OFF switch for theophylline, no ligand
[4] = ligand present: theophylline, designed as: OFF switch for theophylline

Sequence	apparent Kd [1]	apparent Kd [2]	apparent Kd [3]	apparent Kd [4]
UAUAUAAUAACAGAUACCAGCGUGUUAUAAAACAUGAGGAUCACCCAUGUAGUGAUCAAGCGCCCUUGGCAGCUGGUAUUAUAUA	72.2 nM	146 nM		
UCUUUCUAUGUAGAUACCAGCAUGUUAUAUUUCUAAUGACAUGAGGAUCACCCAUGUAAAUGCCCUUGGCAGCUGCGUUUUCUUU	16.9 nM	13.2 nM		
UGACAUUGCUCAGAUACCAGACGUGAGGAUCACCCACGUGCCAACAUGAGGAUCACCCAUGUCCCUUGGCAGCUGAGCAAUGUCU			15.7 nM	183 nM
UGCAUCAUAAUCAUGUUGGUGCUAGGUGAUACCAGCAUCGAAAGAUGCCCUUGGCAGCACCAACAUGAGGAUCACCCAUGUAAUA	114 nM	337 nM		
UGGGCAUACAUGAGGAUCACCCAUGUAGAUACCAGCACUAGCCUGUGCCCUUGGCAGCUAACCGGGUCGAGAACUUAGUGCUCCU			11.8 nM	52.7 nM
UGUUUUGUGAUGGAUACCAGCAGAGAAAACGUUUAUCCUAACAUGAGGAUCACCCAUGUAUGCCCUUGGCAGCUGUUGUGGGAUA			29.7 nM	34.1 nM
UUACAUGAGGAUCACCCAUGUCAUAAUGAUACCAGAUAGUUGAUGAUCCCUUGGCAGCAUAGUACCUAGACAUGUGAGUCAUAGG	113 nM	132 nM		
UUUGAUAGGACAGAUACCAGCGUGUUGUUGAACAUGAGGAUCACCCAUGUAGUGAUCAGGCGCCCUUGGCAGCUGGUUUGUUAGG	416 nM	347 nM		
UUUUAAGGGAUCGGUGCUGGUAGCAGAGAUACCAGAGUAAUGAUACUCCCUUGGCAGCUCAGUACAUGAGGAUCACCCAUGUUUU			17.4 nM	25.9 nM

Reference: the EternaBench riboswitch data
